Screens from PubChem.
Sampled rows, rich in hits. Any-hit rate of the full collection: about 2.1%.
MEX-5 binding: C. elegans MEX-5 TCR-2 RNA binding activity; Q9XUB2; AID 1832; activity score (negative = inhibition of binding), % at 10 µM; MEX-5/FITC-TCR2 RNA binding, fluorescence polarization; active compounds read low; actives 0.38% (n = 300,000);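 active means inhibition past about -25% in most replicates, and total fluorescence under double the plate's negative control median, limit read from the data; inconclusive means replicates evenly split on the limit, or fluorescence at least double controls; inactive means too little inhibition in most replicates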;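 further: 0% = DMSO and -100% = 5 µM competing unlabeled TCR2 RNA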
Target sequence (Q9XUB2 whole entry, looked up): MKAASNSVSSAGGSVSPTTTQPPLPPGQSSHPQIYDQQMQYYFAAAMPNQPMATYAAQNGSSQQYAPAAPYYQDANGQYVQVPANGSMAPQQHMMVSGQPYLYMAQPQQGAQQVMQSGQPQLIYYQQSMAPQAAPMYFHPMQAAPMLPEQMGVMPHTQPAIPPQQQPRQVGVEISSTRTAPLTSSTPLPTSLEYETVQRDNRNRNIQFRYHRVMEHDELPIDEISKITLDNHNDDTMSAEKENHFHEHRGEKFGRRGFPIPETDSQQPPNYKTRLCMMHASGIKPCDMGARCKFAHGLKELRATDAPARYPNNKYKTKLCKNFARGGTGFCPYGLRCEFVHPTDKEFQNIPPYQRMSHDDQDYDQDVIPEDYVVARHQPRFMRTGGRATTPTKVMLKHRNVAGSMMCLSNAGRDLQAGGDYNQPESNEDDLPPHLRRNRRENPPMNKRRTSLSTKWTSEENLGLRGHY
Runt-SMMHC FRET: blocks binding of human RUNX1 Runt domain to CBFb-SMMHC; Q01196+Q13951; actives 0.74% (n = 220,000); Cerulean-Runt/Venus-CBFb-SMMHC FRET ratio 530/480, 1 h; inhibition, % at 20 µM;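 active means mean inhibition across duplicate retests at 20 µM reaching about 50%, limit read from the data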;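 further: 0% = DMSO wells and 100% = wells with excess untagged CBFb-SMMHC; inhibitors lower the FRET ratio by blocking Runt binding to CBFb-SMMHC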
proKLK7 act: activators of human kallikrein-7 zymogen. P49862. purified proKLK7, EDANS-DABCYL substrate fluorescence; 100% is mature enzyme control, 0% vehicle. activation, % at 7 µM. actives 0.9% (n = 370,000). AID 652039;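 active means activation above the mean of all tested compounds plus 3 SD, computed per campaign excluding outliers beyond control limits, cut at about 13% in these data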
Target sequence (P49862 whole entry, looked up): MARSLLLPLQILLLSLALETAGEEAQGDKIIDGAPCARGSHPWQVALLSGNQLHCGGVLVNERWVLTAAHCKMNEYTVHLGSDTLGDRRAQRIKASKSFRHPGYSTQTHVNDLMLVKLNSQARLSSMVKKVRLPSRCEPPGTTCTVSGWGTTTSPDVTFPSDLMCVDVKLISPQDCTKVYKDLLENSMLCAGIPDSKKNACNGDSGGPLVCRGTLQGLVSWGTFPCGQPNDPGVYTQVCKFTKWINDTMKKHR
Runt-CBFb FRET: inhibitors of human RUNX1 Runt domain binding to CBFb. Cerulean-Runt/Venus-CBFb FRET ratio 530/480, 1 h. inhibition, % at 20 µM. actives 0.46% (n = 220,000). AID 1496;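 active means inhibition over about 50% at 20 µM in the single-dose screen, limit read from the data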;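 further: 0% = DMSO wells and 100% = excess unlabeled CBFb competitor control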
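Assay system: Cerulean-tagged RUNX1 Runt domain (FRET donor) fusion protein / Amount: 100 nM each of Venus-CBFb and Cerulean-Runt domain / Medium: Tris buffer pH 7.5 with salts and BSA / Also added: Venus-CBFb 100 nM / Schedule: 1 h complex formation plus 1 h compound treatment, room temperature / Signal: FRET fluorescence / Read-out: loss of energy transfer signal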
RanGTP-Impb inh: disruptors of Ran-importin-beta complex formation – biochemical, FRET, CFP-Ran, YFP-importin-beta, homogeneous, primary screen. cell-free CFP-Ran/YFP-importin-beta FRET ratio. actives 1.1% (n = 300,000). inhibition, % (test concentration not listed);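 active means more than half of the replicate wells show a fall in the fluorescence ratio signal beyond about 16%, limit read from the data, passing the limit was not always enough; inconclusive means exactly half of the replicate wells pass the set limit; inactive means fewer than half of replicates pass the limit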;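 further: 0% = DMSO wells and 100% = Ran loaded with GDP instead of GTP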
YIC FRET counter: counter-screen: alters YIC FRET probe signal; shares compounds with RanGTP-Impb inh; Purified YIC probe, intramolecular FRET ratio YFP/CFP; IC50, µM; actives 40% (n = 1,000);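 active means fitted half-maximal inhibitory concentration no more than tenfold above the top dose tested; inconclusive means flat fit with 30 to 70% activity, or poor fit; inactive means half-maximal concentration beyond tenfold above the top dose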
proKLK7 act conf: proKLK7 activation, confirmation | actives 68% (n = 3,200) | activation, % at 7 µM | shares compounds with proKLK7 act | AID 686949 | purified proKLK7, EDANS-DABCYL substrate fluorescence; scaled: vehicle 0, mature enzyme 100;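 active means activation, as change over the incubation, above the mean of all tested compounds plus 3 SD, cut at about 13% in these data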
EDANS interfere: counter-screen for kallikrein-7 activators: EDANS-DABCYL optical interference. shares compounds with proKLK7 act. EDANS-DABCYL substrate fluorescence interference, no enzyme, 4 h; solvent 0%, active enzyme control 100%. activation, % at 7 µM. actives 80% (n = 3,200). AID 686952;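 active means activation above the all-compound mean plus 3 SD, ignoring values outside control-based bounds, cut at about 4.8% in these data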;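 further: value is the 4 h activation minus the activation read at time zero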
EDANS interf: EDANS fluorescence interference in dose response, no enzyme | shares compounds with proKLK7 act | EDANS-DABCYL peptide fluorescence interference | EC50, µM | actives 20% (n = 250);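 active means compounds that raise the fluorescence signal in this interference counterscreen, with EC50 at or below 10 µM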;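 further: intact quenched peptide substrate alone read at 355 nm excitation and 520 nm emission; signal is fluorescence gain from T0 to T4 after four hours at room temperature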
Active calls of the source: *; i = inactive; u = inconclusive; x = not tested or not shown.

SMILES | MEX-5 binding | Runt-SMMHC FRET | proKLK7 act | Runt-CBFb FRET | RanGTP-Impb inh | proKLK7 act conf | EDANS interfere | others
COc1ccc(-c2c(C)c3ccc(O)cc3oc2=O)cc1 | -6 | x | 82* | x | 19* | 73* | 83* | YIC FRET counter=22*
Cc1sc(-c2ccccn2)nc1OC(=O)c1ccc(Cl)c(Cl)c1 | 0 | -8 | 0 | -6 | u | x | x
c1ccc(-c2ccc3c(c2)c2c4n3CCN=C4CCC2)cc1 | -2 | -15 | 0 | 3 | 5 | x | x
COc1ccc(C(=O)N(C)[C@H]2C[C@H]3c4[nH]c5cccc(-c6ccccc6)c5c4CCN3C[C@H]2[C@H](C)O)cc1 | x | x | -8 | x | x | x | x
Cn1cc(C2(c3c[nH]c4ccccc34)CCN(C(=O)OC(C)(C)C)CC2)c2ccccc21 | x | x | -1 | x | x | x | x
COc1ccc2c(CC#N)c[nH]c2c1 | -4 | -6 | 0 | -1 | 31* | x | x | YIC FRET counter=>50
CCNC(=S)NNC(=O)c1cccn(Cc2ccc(Cl)cc2)c1=O | 1 | 0 | 22* | x | 2 | 33* | 39*
Cc1c(O)ccc2c(CN3CCOCC3)cc(=O)oc12 | -2 | x | 41* | x | 53* | 65* | 67*
CCCCC[C@@H](C)N1C[C@H](COCc2ccccc2)Oc2cc(N3CC[C@@H](O)C3)ccc2S1(=O)=O | x | x | 1 | x | x | x | x
COC(=O)c1ccc2c(c1)C(C)(C)C(/C=C/c1ccccc1O)=[N+]2C | u | 8 | 32* | -8 | 4 | 1 | 0
CCn1nc(NC(=O)CC(C)C)c2cc3ccc(C)cc3nc21 | -1 | x | -160 | x | 10 | x | x
O=C(c1cc2c(=O)n3ccccc3nc2s1)N1CCOCC1 | 1 | 18 | 17* | 8 | 5 | 68* | 68*
COc1ccc(COc2cc(-c3cccc(OC)c3)nc3ccc(NC(C)=O)cc23)cc1 | 1 | -4 | 18* | -2 | -1 | -3 | -4
COc1cc2ccc(NC(C)=O)cc2cc1OC | x | x | 0 | x | x | x | x
CCOc1ccc(C(=O)Nc2ccc(N3CCN(C)CC3)cc2)cc1 | -5 | x | 0 | x | 4 | x | x
COc1ccccc1CNC(=O)Cn1ccsc1=N | 0 | x | 1 | x | 20* | x | x | YIC FRET counter=>50
CCOC(=O)COc1ccc2c3c(c(=O)oc2c1)CCCC3 | -3 | x | 3 | x | 0 | x | x
CCc1ccc2oc(=O)cc(CN3CCN(Cc4ccccc4)CC3)c2c1 | 1 | x | 1 | x | 3 | x | x
O=C(Nc1cccc(Cl)c1Cl)c1csc([C@H]2C[C@H](O)[C@@H](CO)O2)n1 | x | x | 0 | x | x | x | x
O=C(Cc1cc(=O)oc2cc(O)ccc12)N[C@@H](Cc1c[nH]c2ccccc12)C(=O)O | -2 | x | 16* | x | 21* | 91* | 90* | YIC FRET counter=>50
Nc1nc(N)c(N=Nc2ccc(Cl)cc2)c(=O)[nH]1 | 0 | -3 | 0 | 2 | -3 | x | x
CCOC(=O)N1CCN(C(=O)Nc2ccc3nc(C)c(C)nc3c2)CC1 | 3 | -23 | 16* | -6 | -2 | 39* | 33*
CCCc1cc(=O)oc2c(CN3CCCC3)c(O)c(Cl)cc12 | -1 | 160* | 70* | 98* | 62* | 64* | 77* | YIC FRET counter=27*
CCOC(=O)CC(=O)CSc1nc2c(cc1C#N)CCCCCC2 | 1 | 50* | 13* | 40 | 14 | 60* | 58*
CCCN(CCO)Cc1cccc(Br)c1 | 1 | -4 | 0 | -1 | 20* | x | x | YIC FRET counter=>50
SMILES | MEX-5 binding | Runt-SMMHC FRET | proKLK7 act | Runt-CBFb FRET | RanGTP-Impb inh | proKLK7 act conf | EDANS interfere | others
Cc1ccc(N2CC(=O)N(NC(=O)c3sc4nc(C)cc(C)c4c3N)CC2=O)cc1 | 2 | 8 | 86* | 6 | 20* | 23* | 21* | YIC FRET counter=>50
Cc1ccccc1C(=O)N1CCC(C(=O)OCc2nc(N)nc(Nc3ccccc3)n2)CC1 | x | x | 0 | x | x | x | x
O=C(C1CCCCC1)N1CC(=O)N2CCc3ccccc3C2C1 (centres undefined) | -2 | 3 | x | 0 | 21* | x | x | YIC FRET counter=>50
C=CCc1c(O)c(CC)cc2c(C)cc(=O)oc12 | -4 | 80* | 90* | 47 | 62* | 61* | 66*
O=C(COC(=O)C1CC2CCCC(C1)C2=O)Nc1ccc(Cl)cn1 (centres undefined) | x | x | 0 | x | x | x | x
O=C1c2cccnc2C(=O)N1Cc1ccc(S(=O)(=O)N2CCOc3ccc(Cl)cc32)cc1 | 1 | x | x | x | 7 | x | x
CCOC(=O)C1c2cccc(O)c2CCN1C(C)=O (centres undefined) | x | x | 0 | x | x | x | x
N#Cc1nc(COc2ccc(-c3ccccc3)cc2)oc1NCCCN1CCOCC1 | 0 | -1 | 0 | -1 | 5 | x | x
C[C@H](O)[C@@H]1CN2CCc3ccc(N4CCOCC4)cc3[C@@H]2C[C@@H]1N(C)C(=O)c1ccccc1F | x | x | 1 | x | x | x | x
Cc1c(C)c2c(OCC(=O)N3CCC[C@H]3C(=O)O)cc3c(c2oc1=O)CCC(C)(C)O3 | -1 | x | 71* | x | 4 | 71* | 70*
O=C(CSc1nnc(-c2ccccc2)n1-c1ccc(Cl)cc1)NN=Cc1c[nH]c2ccccc12 | x | x | 0 | x | x | x | x
Cc1c(CC(=O)N2CCN(C(=O)C3COc4ccccc4O3)CC2)c(=O)oc2c(C)c(O)ccc12 (centres undefined) | -1 | x | 39* | x | 24* | 70* | 70* | YIC FRET counter=14*
O=C(Oc1ccc2c3c(c(=O)oc2c1)CCCC3)c1ccco1 | 2 | 166* | 295* | 130* | 17* | 639* | 631* | YIC FRET counter=20*
Cn1c(-c2cc3ccccc3oc2=O)nc2ccccc21 | -2 | 1 | -2 | 0 | -2 | x | x
Cc1cccc2cc(C#N)c(NCCNC(=S)NCCCN3CCOCC3)nc12 | 1 | 64* | 4 | 40 | 19* | x | x | YIC FRET counter=48*
OCCNc1nc(-c2ccccc2)nc2ccccc12 | -4 | 2 | 0 | 1 | 17* | x | x | YIC FRET counter=>50
CCOC(=O)C(=O)Cc1nc2ccccc2s1 | 6 | -1 | 13* | 1 | 52* | 4 | 5.3*
c1ccc(-c2nc(-n3nc4ccccc4n3)nc3ccccc23)cc1 | 1 | 0 | -1 | -4 | 3 | x | x
